These results are taken from ChEMBL document CHEMBL4118140, “Synthesis and in vitro evaluation of homoisoflavonoids as potent inhibitors of nitric oxide production in RAW-264.7 cells” (Bioorg Med Chem Lett, 2018).

For data set [1], the system named is RAW264.7. The experiment in a line: Antiinflammatory activity in mouse RAW264.7 cells assessed as reduction in LPS-induced NO production at 1 uM after 18 hrs by Griess assay relative to control. It counts as functional. Conditions: RAW264.7, 18 h. The method in brief:
(§1)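 RAW 264.7 macrophages were stimulated with LPS together with test compound at 0.1, 1, 10, 25, 50 and 100 (six levels), with L-NMMA as the reference inhibitor. NO production was measured and expressed as % of the LPS-only control, with inhibition = 100 − that value. Results are mean ± SEM, n = 3, and IC50 came from the concentration series.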
A general note: The Griess reaction detects nitrite, a stable product of nitric oxide.

Data set [2] relates to RAW264.7. Description: Antiinflammatory activity in mouse RAW264.7 cells assessed as reduction in LPS-induced NO production at 10 uM after 18 hrs by Griess assay relative to control. It counts as functional. As to conditions: RAW264.7, 18 h. The method in brief:
as §1

The test system of data set [3] is RAW264.7. The experiment in a line: Antiinflammatory activity in mouse RAW264.7 cells assessed as reduction in LPS-induced NO production after 18 hrs by Griess assay. It counts as functional, cell-based. Conditions: RAW264.7, 18 h. The method in brief:
as §1

Data set [4] is described as follows: Cytotoxicity against mouse RAW264.7 cells assessed as cell viability at 1 uM after 24 hrs by CellTiter96 AQueous one solution cell proliferation assay (reference value: 100 +/- 2.4%). It counts as cell-based. Conditions: read-out: Activity.
Data set [5] in a line: Cytotoxicity against mouse RAW264.7 cells assessed as cell viability at 10 uM after 24 hrs by CellTiter96 AQueous one solution cell proliferation assay (reference value: 100 +/- 2.4%). In kind it is cell-based. Conditions: read-out: Activity.
Data set [6] in a line: Cytotoxicity against mouse RAW264.7 cells assessed as cell viability at 50 uM after 24 hrs by CellTiter96 AQueous one solution cell proliferation assay (reference value: 100 +/- 2.4%). It counts as cell-based. As to conditions: read-out: Activity.
Data set [7] in a line: Cytotoxicity against mouse RAW264.7 cells assessed as cell viability at 100 uM after 24 hrs by CellTiter96 AQueous one solution cell proliferation assay (reference value: 100 +/- 2.4%). It counts as cell-based. Conditions: read-out: Activity.
For data set [8], the system named is RAW264.7. Description: Inhibition of iNOS expression in LPS-stimulated mouse RAW264.7 cells at 10 uM after 18 hrs by Western blot method. It counts as functional, cell-based. Background: In western blotting, separated proteins are transferred to a membrane and probed.
Data set [9] relates to RAW264.7. Description: Effect on beta-actin expression in LPS-stimulated mouse RAW264.7 cells at 10 uM after 18 hrs by Western blot method. In kind it is cell-based. As to conditions: raw264.7, 18 h.

pIC50: −log10 of the molar value. Calls of active or inactive are those of the source. The calls are words filed in the database; no cut-off is given here.

In the case of `COc1cc(O)c2c(c1)OC/C(=C\c1ccccc1O)C2=O`, the inhibition (usually the relative decrease from the control value, in per cent) at 1 µM with RAW264.7 [1] came to 21.1%. For the same compound, in the data set with RAW264.7 [2], the inhibition at 10 µM is 92.5%. For the same compound, the pIC50 (usually the IC50 on a negative log10 scale, so that one unit is a factor of ten) in the data set with RAW264.7 [3] is 5.68. For the same compound, the viability at 24 h, 1 µM in [4] was found to be 94%. Besides, the viability at 24 h, 10 µM in data set [5] was 97%. Moreover, in [6], the viability at 24 h, 50 µM is 10.7%. In addition, in data set [7], the viability at 24 h, 100 µM worked out at 11%. In addition, in the data set on RAW264.7 [8], the “iNOS expression inhibition (active/inactive)” value was “Active”. For the same compound, the Activity result in the data set on RAW264.7 [9] is on record as “Non-Toxic”.

As to `COc1cc(OC)c2c(c1)OC/C(=C\c1ccccc1O)C2=O`, the inhibition at 1 µM with RAW264.7 [1] was found to be 38.5%. In addition, in the data set on RAW264.7 [2], the inhibition at 10 µM amounted to 97.2%. For the same compound, in the data set with RAW264.7 [3], the pIC50 is 5.90. Also, in [4], the viability at 24 h, 1 µM turned out to be 108%. Besides, in data set [5], the viability at 24 h, 10 µM amounted to 114%. The viability at 24 h, 50 µM in data set [6] amounted to 13.3%. The viability at 24 h, 100 µM in [7] was 11.7%. For the same compound, the “iNOS expression inhibition (active/inactive)” value with RAW264.7 [8] was “Active”. Further, in the data set with RAW264.7 [9], the Activity entry is given as “Non-Toxic”.

On to `COc1cc(O)c2c(c1)OCC(Cc1ccccc1O)C2=O` (centres undefined), for which the inhibition at 1 µM in the data set with RAW264.7 [1] came out at 2.8%. For the same compound, the inhibition at 10 µM with RAW264.7 [2] worked out at 38%. The pIC50 with RAW264.7 [3] was 4.91. Further, the viability at 24 h, 1 µM in data set [4] worked out at 97.7%. The viability at 24 h, 10 µM in [5] was determined as 81.1%. For the same compound, the viability at 24 h, 50 µM in data set [6] amounted to 34.2%. The viability at 24 h, 100 µM in data set [7] turned out to be 12.5%.

Turning to `COc1cc2c(c(OC)c1OC)C(=O)C(Cc1ccccc1O)CO2` (racemic), the inhibition at 1 µM with RAW264.7 [1] was -24.6%. Further, the inhibition at 10 µM in the data set on RAW264.7 [2] amounted to 15.9%. In the data set on RAW264.7 [3], the pIC50 was 4.87. The viability at 24 h, 1 µM in [4] amounted to 89.6%. Also, the viability at 24 h, 10 µM in data set [5] was 87.2%. Further, the viability at 24 h, 50 µM in data set [6] was 58.7%. Moreover, in data set [7], the viability at 24 h, 100 µM is 44%.

Regarding `COc1cc(OC)c2c(c1)OCC(Cc1ccccc1O)C2=O` (racemic), the inhibition at 1 µM in the data set with RAW264.7 [1] is -2.8%. In addition, in the data set with RAW264.7 [2], the inhibition at 10 µM stood at 20.5%. Besides, the pIC50 with RAW264.7 [3] was 4.85. For the same compound, in data set [4], the viability at 24 h, 1 µM worked out at 98.6%. The viability at 24 h, 10 µM in data set [5] is 165%. Moreover, the viability at 24 h, 50 µM in data set [6] was 55.2%. In addition, in data set [7], the viability at 24 h, 100 µM is 41.3%.

Turning to `COc1ccc2c(c1)OC/C(=C\c1ccccc1O)C2=O`, the inhibition at 1 µM in the data set with RAW264.7 [1] is 28.4%. The inhibition at 10 µM with RAW264.7 [2] stood at 91.4%. Further, the pIC50 with RAW264.7 [3] is 5.76. The viability at 24 h, 1 µM in data set [4] amounted to 102%. In addition, in [5], the viability at 24 h, 10 µM came out at 97.7%. The viability at 24 h, 50 µM in data set [6] was found to be 11%. Besides, in data set [7], the viability at 24 h, 100 µM was 11.1%. Moreover, in the data set on RAW264.7 [8], the “iNOS expression inhibition (active/inactive)” value was “Active”. The Activity result in the data set on RAW264.7 [9] is “Non-Toxic”.

In the case of `CNC(=N)NCCC[C@H](N)C(=O)O` [TILARGININE], in the data set with RAW264.7 [1], the inhibition at 1 µM is -12.5%. Moreover, the inhibition at 10 µM in the data set on RAW264.7 [2] turned out to be 14.2%. Moreover, the pIC50 with RAW264.7 [3] is 4.79.

In the case of `COc1cc2c(c(OC)c1OC)C(=O)/C(=C/c1ccccc1O)CO2`, the inhibition at 1 µM with RAW264.7 [1] worked out at 16.2%. Also, the inhibition at 10 µM with RAW264.7 [2] turned out to be 83%. The pIC50 with RAW264.7 [3] is 5.54. Also, the viability at 24 h, 1 µM in [4] was determined as 94.6%. In data set [5], the viability at 24 h, 10 µM stood at 93.4%. Besides, in [6], the viability at 24 h, 50 µM came to 11.8%. For the same compound, the viability at 24 h, 100 µM in data set [7] was determined as 10.9%. Further, in the data set on RAW264.7 [8], the “iNOS expression inhibition (active/inactive)” value was “Active”. Further, the Activity result with RAW264.7 [9] is “Non-Toxic”.

Consider `COc1cc2c(c(O)c1OC)C(=O)C(Cc1ccccc1O)CO2` (racemic), for which the inhibition at 1 µM with RAW264.7 [1] is -11.8%. In the data set with RAW264.7 [2], the inhibition at 10 µM came to 34.1%. In addition, the pIC50 in the data set on RAW264.7 [3] is 4.92. In addition, the viability at 24 h, 1 µM in [4] is 97.6%. For the same compound, the viability at 24 h, 10 µM in [5] amounted to 96.7%. The viability at 24 h, 50 µM in data set [6] turned out to be 41.1%. In addition, in data set [7], the viability at 24 h, 100 µM was 15.5%.

For the compound `COc1ccc2c(c1)OCC(Cc1ccccc1O)C2=O` (centres undefined), the inhibition at 1 µM with RAW264.7 [1] came out at 9.2%. Moreover, the inhibition at 10 µM with RAW264.7 [2] is 19.7%. In the data set with RAW264.7 [3], the pIC50 was 4.85. The viability at 24 h, 1 µM in [4] is 152%. The viability at 24 h, 10 µM in [5] was 118%. Moreover, in data set [6], the viability at 24 h, 50 µM came out at 49.4%. The viability at 24 h, 100 µM in data set [7] came to 31.5%.
